WT yeast gro inh = growth inhibition of WT yeast, mitochondrial fusion screen; mitochondrial fusion phenotypic screen, WT strain; inhibition, % at 10 µM; 2.1% of 190,000 active; AID 1362; in the data active = inhibition above about 58%; tested in S. cerevisiae
Cl transport mod = modulates chloride dependent transport by human KCC2; KCC2 cells, thallium flux FluoZin-2 fluorescence; 2.2% of 190,000 active; Q9H2X9; B-score of Tl+ flux slope (higher = more flux/activation; lower = inhibition) at 10 µM; AID 1456;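 active = thallium flux slope and its plate-corrected score both differing from the plate sample mean at a set confidence after two filtering rounds, in either direction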;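 also: slope of fluorescence scaled to starting intensity during 10 to 20 s after thallium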
Target sequence (Q9H2X9 whole entry, looked up): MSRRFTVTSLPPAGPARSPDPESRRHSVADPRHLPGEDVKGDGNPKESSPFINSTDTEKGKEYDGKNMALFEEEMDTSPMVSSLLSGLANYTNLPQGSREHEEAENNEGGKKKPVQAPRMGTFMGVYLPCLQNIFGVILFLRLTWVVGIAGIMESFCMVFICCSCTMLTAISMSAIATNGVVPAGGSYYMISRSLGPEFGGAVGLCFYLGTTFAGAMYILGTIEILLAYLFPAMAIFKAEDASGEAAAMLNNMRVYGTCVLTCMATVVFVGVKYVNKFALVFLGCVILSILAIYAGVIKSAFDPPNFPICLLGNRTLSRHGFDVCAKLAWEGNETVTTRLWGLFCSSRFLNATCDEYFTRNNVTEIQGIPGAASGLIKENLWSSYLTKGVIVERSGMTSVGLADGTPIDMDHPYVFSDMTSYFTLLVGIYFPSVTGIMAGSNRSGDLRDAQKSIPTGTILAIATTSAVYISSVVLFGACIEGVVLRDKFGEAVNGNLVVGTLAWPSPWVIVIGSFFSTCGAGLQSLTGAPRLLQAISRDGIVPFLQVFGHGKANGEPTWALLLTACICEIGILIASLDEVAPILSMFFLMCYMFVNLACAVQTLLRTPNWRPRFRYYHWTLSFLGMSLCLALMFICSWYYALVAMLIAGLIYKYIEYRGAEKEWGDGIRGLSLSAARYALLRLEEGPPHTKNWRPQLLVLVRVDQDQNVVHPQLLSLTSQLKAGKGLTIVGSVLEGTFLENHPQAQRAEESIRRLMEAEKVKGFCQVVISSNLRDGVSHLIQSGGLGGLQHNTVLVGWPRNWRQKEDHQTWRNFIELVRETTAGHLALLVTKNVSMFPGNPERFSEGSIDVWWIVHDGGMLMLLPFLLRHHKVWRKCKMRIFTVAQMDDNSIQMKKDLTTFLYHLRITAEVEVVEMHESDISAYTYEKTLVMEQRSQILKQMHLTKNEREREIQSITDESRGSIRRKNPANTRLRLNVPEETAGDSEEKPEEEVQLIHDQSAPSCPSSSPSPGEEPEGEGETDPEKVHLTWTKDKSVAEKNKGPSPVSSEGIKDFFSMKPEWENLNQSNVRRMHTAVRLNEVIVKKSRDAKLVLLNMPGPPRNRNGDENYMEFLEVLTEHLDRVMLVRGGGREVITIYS
ROMK primary = modulators of human ROMK potassium channel; Tet-inducible ROMK, thallium flux fluorescence; actives lie on both sides; 2% of 130,000 active; B-score at 10 µM; AID 1918;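 active = signal ratio slope over the read window, or its plate-corrected B-score, at least 3 SD from the plate mean, either direction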;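 also: B-score of the F/F0 ratio slope over 7 to 12 s after thallium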
Lmaj promast = Leishmania major promastigote growth inhibition; inhibition, % at 10 µM; AID 1063; Leishmania major promastigotes, resazurin fluorescence viability; 9% of 200,000 active; in the data active = inhibition above about 50%;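 also: promastigotes grown with compound for 44 hours at 28 °C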
Diaphorase act = counter-screen for diaphorase-based assays: diaphorase activators and chemical reducers; Diaphorase/resazurin coupled assay, resorufin fluorescence, 16 min; stronger effect = higher value; 1 = vehicle wells, 0 = NADH-free wells; activation factor at 20 µM; 0.005% of 190,000 active; AID 1229;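 active = diaphorase activity raised at least twofold by the compound at 20 µM; inactive = activation factor below 2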
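test system = bacterial diaphorase enzyme (C. kluyveri) | quantity = enzyme 0.07 U/mL final | reagent = NADH substrate 0.114 mM plus resazurin dye 0.1 mM, final | incubation = 16 min enzyme reaction, ambient temperature | buffer or medium = HEPES pH 7.4 buffer with MgCl2 and Tween 20 | signal = fluorescence of resorufin, 544 nm excitation, 590 nm emission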
Diaphorase inh = inhibits diaphorase or chemically oxidizes, flagging diaphorase assay artifacts; inhibition, % at 20 µM; AID 1217; diaphorase resazurin-to-resorufin fluorescence, NADH, 16 min; bacterial (C. kluyveri) enzyme, not human; 0.69% of 190,000 active;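 active = primary screen inhibition at 20 µM above a set limit, cut at about 50% in these data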;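 also: plate controls were DMSO with full reaction for no effect and wells lacking NADH for full effect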
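System: Bacterial diaphorase enzyme (C. kluyveri) | Incubation: 16-min room-temperature incubation before reading | Benchmarks: No-NADH positive control and DMSO neutral control | Measured by: Resorufin fluorescence 544/590 nm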
ROMK retest = human ROMK channel modulation, retest confirmation; shares compounds with ROMK primary; ROMK thallium flux, fluorescence ratio; stronger effect = lower value; normalized thallium flux (F/F0 slope) at 10 µM; 54% of 3,000 active;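 active = Flux at 10 µM at least 3 SD below or above vehicle control mean in one or both replicates; inconclusive = no clear call, values can overlap the other calls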
* hit, by the source's call; i = inactive; ? = inconclusive; . = no result given. The list is not random: actives were taken first. Their share in the collection is about 12%.

SMILES | WT yeast gro inh | Cl transport mod | ROMK primary | Lmaj promast | Diaphorase act | Diaphorase inh | ROMK retest
CC1=NN(c2nc(-c3ccc(C)cc3)cs2)C(=O)C1N=Nc1ccc(C(N)=O)cc1 (stereo not given) | 51 | -1.4 | 0.1 | -6 | 0.9 | 8 | 0.077
O=C(C1=C(c2ccccc2)C(=O)c2ccccc2C1=O)c1ccccc1 | 22 | 0.44 | 0.39 | 24 | 0.6 | 40 | .
CCOc1ccc(N2C(=O)CC(N3CCN(C4CCc5ccccc5C4)CC3)C2=O)cc1 (stereo not given) | 1 | . | -2.1* | 1 | 0.8 | 17 | 0.064*
Cc1cccc(C)c1NC(=O)C1=C(O)c2sccc2N(C)S1(=O)=O | -2 | 0.68 | 0.57 | -9 | 0.9 | 12 | .
ClC(Cl)(c1nnnn1-c1ccccc1)c1nnnn1-c1ccccc1 | 88* | -1.2 | -2.8* | 50 | 0.8 | 19 | 0.06*
CC(=O)c1c(C)[nH]c(C(=O)OCCCCN2C(=O)c3ccccc3C2=O)c1C | 1 | -0.92 | . | 4 | 0.9 | 10 | 0.061*
CN(C(=O)COC(=O)c1cc(S(=O)(=O)N2CCOCC2)c(Cl)cc1Cl)C1CCS(=O)(=O)C1 (stereo not given) | 11 | -0.0055 | 0.67 | -1 | 1 | -2 | .
Cc1[nH][nH]c(=O)c1C(c1ccc(O)c([N+](=O)[O-])c1)c1c(C)[nH][nH]c1=O | 1 | 0.93 | . | 1 | 0.8 | 20 | 0.077
O=C1c2cccc3c(N4CCCCC4)ccc(c23)C(=O)N1c1ccccc1O | -15 | . | -5.2* | 6 | 0.4 | 61* | 0.051*
Nc1nc2ccccc2n1C(=O)c1ccccc1 | 6 | 0.4 | 2.1* | 18 | 1.2 | -19 | 0.076
C/C(=N\NC(=O)Cc1cccn1C)c1cccs1 | -10 | 0.3 | -0.17 | 1 | 0.8 | 19 | .
O=C(CCl)Nc1cccc(Oc2ccccc2)c1 | 0 | -0.68 | -4.8* | 98* | 0.9 | 13 | ?
Nc1ccc2oc(CCc3ccccc3)nc2c1 | -6 | 0.025 | . | 1 | 0.9 | 11 | .
COc1cc(/C=C2\SC(=Nc3ccc(N4CCOCC4)cc3)N(C)C2=O)ccc1OC(C)C(=O)O (stereo not given) | 9 | 0.85 | . | -1 | 0.9 | 9 | .
O=C(Nc1ccccc1N1CCOCC1)C1CCN(S(=O)(=O)c2ccc(F)cc2)CC1 | 1 | 0.22 | -0.38 | 49 | 0.9 | 9 | .
Cc1cc(C)c(S(=O)(=O)Nc2ccccc2C(=O)OCC(=O)NCc2ccccc2)c(C)c1 | -20 | 0.5 | 0.0081 | -6 | 0.9 | 14 | .
O=C(CCn1c2c(c3ccccc31)CCCC2)NNC(=O)c1ccc([N+](=O)[O-])cc1 | 15 | -3.2 | . | -2 | 0.7 | 33 | 0.048*
CCOc1cc(C)c(Cl)cc1S(=O)(=O)NC1CC(C)(C)NC(C)(C)C1 | -22 | -0.14 | -3.7* | 46 | 1 | -2 | 0.064*
N#C/C(=C(/O)CCl)c1nc2ccccc2[nH]1 | 4 | 0.07 | -0.59 | 35 | 0.7 | 29 | .
CC(CN1CCCCC1)NC(=O)c1cc(-c2ccccn2)nc2ccc(Cl)cc12 (stereo not given) | 18 | -0.18 | 0.34 | 9 | 1 | 0 | .
Cc1nc(/C(=N/O)C(N)=O)cs1 | . | 0.66 | . | . | . | . | .
CC(=O)Oc1ccccc1C1C[C@]2(C)CC(=O)NC2N1C(C)=O (stereo not given in full) | 12 | . | -0.11 | -2 | 1.1 | -5 | .
COc1cc(/C=C2/C(=O)CNC2=O)ccc1O | -12 | -0.12 | -2.9* | -2 | 0.9 | 8 | 0.061*
Cc1ccc(C#CC[N+]2(CC#Cc3ccc(C)cc3)CCCCC2)cc1 | 20 | -0.48 | -5.1* | 100* | 1.1 | -10 | 0.056*
O=C1NC(Cc2c[nH]c3ccccc23)C(=O)N1Cc1ccc(CN2C(=O)NC(Cc3c[nH]c4ccccc34)C2=O)cc1 (stereo not given) | -1 | -0.012 | -3.9* | 8 | 0.9 | 14 | 0.065*
SMILES | WT yeast gro inh | Cl transport mod | ROMK primary | Lmaj promast | Diaphorase act | Diaphorase inh | ROMK retest
Cc1nn(C)c(=O)n1N(C)c1ncc(C(F)(F)F)cc1Cl | 3 | -0.27 | -0.76 | -9 | 0.9 | 6 | .
Cc1cc(C(=O)OCC(=O)N2c3ccccc3CC2C)c(C)o1 (stereo not given) | -13 | -1.8 | -1.4 | 3 | 0.8 | 16 | ?
Cc1ccc(-c2nnn(CC(=O)N(CC3CCCO3)C(C(=O)NC3CCCC3)c3ccc(O)cc3)n2)o1 (stereo not given) | -24 | -0.97 | 0.25 | -12 | 0.9 | 10 | .
Cc1cc(C)n(-c2nc(-n3nc(C)cc3C)c3c4c(sc3n2)COC(C)(C)C4)n1 | 16 | . | -0.011 | 5 | 0.8 | 22 | .
Cc1ccc(-c2cc(C(F)F)n3ncc(C(=O)Nc4c(C)nn(Cc5c(Cl)cccc5Cl)c4C)c3n2)cc1 | -5 | -0.51 | . | 50 | 0.8 | 20 | .
Cc1sc2nc(C)n(/N=C/c3ccc(O)cc3O)c(=O)c2c1C | -2 | 0.51 | -1.3 | -5 | 0.9 | 11 | .
N#C/C(=C\c1ccccc1)C(=O)N(c1ccccn1)C1CCCCC1 | 27 | -1.9 | . | 14 | 0.9 | 12 | 0.045*
Cc1nnc2sc(-c3cccc4ccccc34)nn12 | 40 | -0.45 | -5.2* | -1 | 0.9 | 12 | 0.054*
CCOC(=O)c1c(C)n(C)c2cc(Br)c(OC)cc12 | 18 | -0.047 | -0.84 | -1 | 0.7 | 26 | .
NC1=NC[C@H](CC2CCCCC2)N1CCc1cc(C(F)(F)F)cc(C(F)(F)F)c1 | . | -0.025 | . | . | . | . | 0.05*
CC1CCCCC1NC(=O)/C(C#N)=C/c1ccc(F)c(F)c1 (stereo not given) | 20 | 0.35 | -3* | 96* | 1 | 5 | 0.05*
COC(=O)c1ccc(CNC(=O)COC(=O)C2CCC(C(C)(C)C)CC2)cc1 (stereo not given) | -4 | 0.47 | 0.14 | -3 | 0.8 | 17 | .
O=C(COC(=O)c1ccc(S(=O)(=O)NCc2ccco2)cc1)Nc1ccc(Cl)cn1 | 4 | -0.52 | -1.1 | 3 | 0.9 | 8 | .
CC1(C)C2CCC1(CS(=O)(=O)N1CCCc3ccccc31)C(=O)C2 (stereo not given) | -10 | 0.44 | -3.4* | -2 | 0.9 | 11 | 0.07
COC(=O)CCN(C(=O)c1ccc(N2CCCCC2)c([N+](=O)[O-])c1)c1ccccn1 | 1 | 0.12 | -2.1* | -4 | 0.9 | 10 | 0.067*
N#C/C(=C\c1ccco1)C(=O)Nn1cnnc1 | -2 | 0.064 | -1 | -4 | 0.9 | 10 | .
Fc1ccc(NC(=S)Nc2cccc3cnccc23)cc1 | 50 | 0.63 | -0.1 | 8 | 0.6 | 44 | .
CCOC(=O)CC1C(=O)NCCN1c1nc2ccc(C)cn2c(=O)c1/C=C1\SC(=S)N(C(C)CC)C1=O (stereo not given) | . | i | . | . | . | . | .
COC(=O)/C=c1/s/c(=C(/C#N)C(=O)N2CCCCC2)n(-c2ccccc2)c1=O | -13 | -0.017 | -3.2* | -4 | 0.9 | 5 | 0.057*
O=c1c2ccccc2c(C=NCc2ccccn2)c(O)n1-c1ccccc1 | -2 | -0.41 | . | 0 | 0.7 | 26 | 0.088

High-throughput results from PubChem BioAssay.
